Laboratory results taken from ChEMBL document CHEMBL2401628, “Low toxicity and unprecedented anti-osteoclast activity of a simple sulfur-containing gem-bisphosphonate: a comparative study” (Eur J Med Chem, 2013).
The source made the active and inactive calls. The calls are words filed in the database; no cut-off is given here.

Experiments:
[1] = system: Hydroxyapatite; assay: Binding affinity to hydroxyapatite at 0.07 mmol up to 120 hrs by 31P NMR-spectroscopy relative to H3PO4
[2] = system: Osteoclast; assay: Inhibition of human osteoclast-mediated type 1 bone collagen degradation assessed as release of europium-labeled collagen fragments at 0.1 uM after 7 days by time-resolved fluorescence assay; format: functional, cell-based
Method in brief: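 Mononuclear cells were seeded on Europium-labelled human type I collagen and cultured 7 days in differentiation medium, then drug was added; total culture time was 14 days. Released fragments in supernatant were measured by time-resolved fluorescence (excitation 340 nm, emission 615 nm). Result is the RFU ratio of treated to untreated osteoclasts, quadruplicate wells, 2 donors.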

[3] = system: Osteoclast; assay: Proapoptotic activity in human osteoclasts at 10 uM after 7 days using Hoechst 33258 staining; format: functional, cell-based
Method in brief: (§1)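 Blood mononuclear cells from donors were differentiated into osteoclasts for 7 days, then exposed to drug for a further 7 days. After fixing, cells were stained with phalloidin-TRITC 0.3 mg/mL plus Hoechst 33258 for 30 min at room temperature. Multinucleated F-actin-ring cells with apoptotic nuclear bodies were counted over the whole well as % of all multinucleated cells, duplicate wells, 4 cultures from 2 donors.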

[4] = system: Osteoclast; assay: Induction of apoptosis in human osteoclasts at 100 uM after 7 days using Hoechst 33258 staining; format: functional, cell-based; method in brief: as §1
[5] = system: PBMC; assay: Antiosteoclast activity in human PBMC assessed as reduction of osteoclasts formation by measuring TRAcP positive multinucleated cells at 10 uM after 7 days; format: functional, cell-based
Method in brief: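 Blood mononuclear cells from healthy donors, adhered 1 h, then cultured 7 days in osteoclast differentiation medium with drug added from the start. Cells were fixed in 3% paraformaldehyde/2% sucrose, permeabilized in 0.5% Triton, and stained for TRAcP for 60 min at 37 °C. TRAcP-positive multinucleated cells were counted as % of untreated differentiated cultures, duplicate wells, 4 cultures from 2 donors.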

[6] = system: L929; assay: Cytotoxicity against mouse L929 cells assessed as reduction of cell viability after 72 hrs by neutral-red uptake assay; format: cell-based; settings: l929, 72 h
Method in brief: (§2)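 Mouse L929 fibroblasts in DMEM with 10% FCS, seeded 0.8 × 10³ cells/well and allowed to adhere 24 h. They were then exposed to serial dilutions of compound (stocks 10 mM in PBS pH 7.4) for 72 h; untreated medium served as negative control. Cells took up 0.4% neutral red diluted 1:80 for 2 h at 37 °C, and dye was extracted in 50% ethanol/1% acetic acid and read at 540 nm. Result is the OD ratio of treated to negative control, triplicate wells, 5 experiments.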

[7] = system: Osteoclast; assay: Inhibition of human osteoclast-mediated type 1 bone collagen degradation assessed as release of europium-labeled collagen fragments at 10 uM after 7 days by time-resolved fluorescence assay; format: functional, cell-based
Method in brief: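 Adherent monocytes from Ficoll-isolated peripheral blood of healthy donors were seeded on human type I bone collagen and differentiated in osteoclast medium for 7 days. They were then exposed to three drug concentrations until day 14. Supernatant was mixed with fluorophore-releasing reagent and Europium-labelled fragments were read by time-resolved fluorescence (ex 340, em 615 nm). Values are the RFU ratio of treated to untreated osteoclasts, from 2 donors in quadruplicate.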

[8] = system: L929; assay: Cytotoxicity against mouse L929 cells assessed as reduction of cell viability at 100 uM after 72 hrs by neutral-red uptake assay; format: cell-based; settings: l929, 72 h; method in brief: as §2
[9] = system: L929; assay: Cytotoxicity against mouse L929 cells assessed as reduction of cell viability at 10 to 100 uM after 72 hrs by neutral-red uptake assay; format: cell-based; settings: l929, 72 h; method in brief: as §2

Work on O=P(O)(O)C(O)(Cn1ccnc1)P(=O)(O)O yielded an Activity [1] of 82%.
In the case of NCCC(O)(P(=O)(O)O)P(=O)(O)O [PAMIDRONIC ACID], the inhibition [2] is reported as “inactive”, the Activity [3] is reported as “inactive” and the Activity [4] is reported as “Active”. The inhibition [5] was “Active” and the Activity [6] was “Dose-dependent effect”.
For O=P(O)(O)C(CNc1ccccn1)P(=O)(O)O, the inhibition [2] was “Active”, the inhibition [7] was “Active” and the Activity [3] was “Active”. For the same molecule, the Activity [4] was “Active”, the inhibition [5] was “Active” and the Activity [6] was “Dose-dependent effect”. The Activity [1] was 94%.
O=P(O)(O)C(CNc1ccccc1)P(=O)(O)O was tested, and the inhibition [5] was “Active”, the Activity [8] was “Toxic” and the Activity [9] was “Toxic”. It also gave an Activity [1] of 66%.
With O=P(O)(O)C(CSCCO)P(=O)(O)O the inhibition [2] was “inactive”, the inhibition [7] was “Active” and the Activity [3] was “Active”. The Activity [4] was “Active”, the inhibition [5] was “Active” and the Activity [8] was “Toxic”. For the same molecule, the Activity [9] was “Toxic” and the Activity [1] was 70%.
In the case of O=P(O)(O)C(CN1CCOCC1)P(=O)(O)O, the inhibition [5] is reported as “Active”, the Activity [8] is reported as “Toxic” and the Activity [9] is reported as “Toxic”. It also gave an Activity [1] of 65%.
O=P(O)(O)C(CSc1ccccc1)P(=O)(O)O was tested, and the inhibition [5] was “inactive”, the Activity [8] was “Toxic” and the Activity [9] was “Toxic”. The Activity [1] was 34%.
